Test results reported in article PMC5653211 (Journal of medicinal chemistry, 2017).

Tests used:
α7 nAChR [1] = biological target: T1, α7 nAChR (Homo sapiens, UniProt P36544); format: cell-based; details: for Response when applied alone, of the control ACh response: concentrations of Figure 4, 60 µM ACh control; for α7 activation / partial agonism: compound applied alone
How it was run: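 Two-electrode voltage clamp on Xenopus laevis oocytes expressing human α7 nAChR. Test compound applied alone at 10, 30, 100, 300 µM and 1 mM; one comparator was tested only up to 300 µM. Response taken as net charge normalized to 60 µM ACh applied alone.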

α7 nAChR [2] = biological target: T1, α7 nAChR; assay: PAM-potentiated α7 responses, co-application with 10 µM 1; format: cell-based; details: for Potentiation by 1: co-applied with 10 µM 1
How it was run: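 Human α7 nAChR in Xenopus laevis oocytes, two-electrode voltage clamp. Test compound at 10, 30 or 100 µM co-applied with 10 µM positive allosteric modulator. Net charge normalized to 60 µM ACh controls in the same cells; at least four cells (± S.E.M.). Desensitization: 60 µM ACh responses recorded before and after test compound application, 210 s traces, averaged over 8 cells and normalized to pre-application ACh controls.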

α7 nAChR [3] = biological target: T1, α7 nAChR; assay: Inhibition of α7 ACh-evoked responses, co-application with 60 µM ACh; format: cell-based; details: range 0.3–100 µM; co-applied with 60 µM ACh
How it was run: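 Xenopus laevis oocytes expressing human α7 nAChR, two-electrode voltage clamp. Test compound co-applied with 60 µM ACh at 0.3, 1, 3, 10, 30, 100 […] µM. Net charge normalized to responses to 60 µM ACh applied alone. Each point is the mean of at least four cells (± S.E.M.); IC50 values come from the inhibition concentration-response curve.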

[4] = Hydrolytic stability in water and Ringer's buffer by 1H-NMR; format: physicochemical; details: water, room temperature (~ 25 °C), 3 h, 19 h and up to 60 days
[5] = biological target: ganglionic α3β4 human nAChR (Homo sapiens, UniProt P30926+P32297); assay: Activation and ACh competition at ganglionic α3β4 nAChR, oocyte voltage clamp; format: cell-based
muscle type human nAChR = muscle type human nAChR (Homo sapiens, UniProt P02708+Q07001); assay: Activation and ACh competition at muscle type nAChR, oocyte voltage clamp; format: cell-based
[6] = biological target: human heteromeric nicotinic receptor α4β2 (Homo sapiens, UniProt P17787+P43681); format: cell-based

CC[N+]1(CC)CCN(c2ccccc2)CC1 [compound 4, N,N-diethyl-N’-phenylpiperazine, reference compound]
Response when applied alone, of the control ACh response (α7 nAChR [1]): less than 10%
Potentiated responses relative to the corresponding ones for 7 (α7 nAChR [2]; at 10, 30, and 100 µM + 10 µM 1): half or less
Potentiation by 1 (α7 nAChR [2]): modest potentiation

CCN1CCN(c2ccccc2)CC1 [compound 5, N-phenyl N’-ethyl piperazine]
α7 activation / partial agonism (α7 nAChR [1]): no activation
Response when applied alone, of the control ACh response (α7 nAChR [1]): less than 10%
Potentiation by 1 (α7 nAChR [2]): failed to show significant potentiated responses
Inhibition of α7 ACh responses (α7 nAChR [3]): lacked the ability to inhibit

CC[S+]1CCN(c2ccccc2)CC1.O=S(=O)([O-])C(F)(F)F [compound 7, 1-ethyl-4-phenylthiomorpholin-1-ium trifluoromethane sulfonate]
Hydrolytic stability, 1H-NMR spectra vs time zero [4]: no differences in the spectra
Activation ([5]; 30 µM compound): failed to produce measureable activation
Antagonism ([5]; co-application with 100 µM ACh): weak antagonism
Activation (muscle type human nAChR; 30 µM compound): failed to produce measureable activation
Antagonism (muscle type human nAChR; co-application with 30 µM ACh): weak antagonism
α7 activation / partial agonism (α7 nAChR [1]): virtually no activation
Response when applied alone, of the control ACh response (α7 nAChR [1]): less than 10%
Agonism [6]: failed to show agonism
PAM response enhancement compared to the parent compound 4 (α7 nAChR [2]): 4 fold
Reversibility of desensitization (α7 nAChR [2]; 100 µM 7 for 30s, then 10 µM PNU120596, subsequent 60 µM ACh response): readily reversible
Potentiated response relative to the response to compound applied alone (α7 nAChR [2]; coapplication with 10 µM 1): 2–3 orders of magnitude
Response compared to the control ACh response (α7 nAChR [2]; coapplication with 10 µM 1, over 10-100 µM compound): 3 to 25 fold
